Reference: ChEMBL document CHEMBL4706681, “New 2-Pyrazoline and Hydrazone Derivatives as Potent and Selective Monoamine Oxidase A Inhibitors” (J Med Chem, 2021)

Key:
[1] = target: T1, Amine oxidase [flavin-containing] B (Homo sapiens, UniProt P27338); test: Inhibition of recombinant human MAO-B expressed in baculovirus infected BTI insect cells using p-tyramine as substrate incubated for 30 mins by Amplex red reagent based fluorescence analysis; format: cell-based
T1 sequence (P27338 whole entry): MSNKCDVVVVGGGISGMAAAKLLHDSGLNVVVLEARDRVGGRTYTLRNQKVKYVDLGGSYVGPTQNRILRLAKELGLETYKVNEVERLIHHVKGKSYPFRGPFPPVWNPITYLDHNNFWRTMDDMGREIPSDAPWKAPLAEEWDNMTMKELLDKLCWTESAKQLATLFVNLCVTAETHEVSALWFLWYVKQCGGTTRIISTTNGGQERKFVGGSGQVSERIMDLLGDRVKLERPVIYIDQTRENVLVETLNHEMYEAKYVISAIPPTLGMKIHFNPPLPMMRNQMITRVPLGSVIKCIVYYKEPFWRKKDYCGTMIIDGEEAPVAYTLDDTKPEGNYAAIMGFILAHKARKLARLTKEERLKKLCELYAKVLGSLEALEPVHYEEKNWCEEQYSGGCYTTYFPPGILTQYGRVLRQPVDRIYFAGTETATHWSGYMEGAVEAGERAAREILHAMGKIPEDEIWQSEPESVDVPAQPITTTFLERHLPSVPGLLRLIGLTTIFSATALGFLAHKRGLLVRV

[2] = target: T2, Amine oxidase [flavin-containing] A (Homo sapiens, UniProt P21397); test: Inhibition of recombinant human MAO-A expressed in baculovirus infected BTI insect cells using p-tyramine as substrate incubated for 30 mins by Amplex red reagent based fluorescence analysis
T2 sequence (P21397 whole entry): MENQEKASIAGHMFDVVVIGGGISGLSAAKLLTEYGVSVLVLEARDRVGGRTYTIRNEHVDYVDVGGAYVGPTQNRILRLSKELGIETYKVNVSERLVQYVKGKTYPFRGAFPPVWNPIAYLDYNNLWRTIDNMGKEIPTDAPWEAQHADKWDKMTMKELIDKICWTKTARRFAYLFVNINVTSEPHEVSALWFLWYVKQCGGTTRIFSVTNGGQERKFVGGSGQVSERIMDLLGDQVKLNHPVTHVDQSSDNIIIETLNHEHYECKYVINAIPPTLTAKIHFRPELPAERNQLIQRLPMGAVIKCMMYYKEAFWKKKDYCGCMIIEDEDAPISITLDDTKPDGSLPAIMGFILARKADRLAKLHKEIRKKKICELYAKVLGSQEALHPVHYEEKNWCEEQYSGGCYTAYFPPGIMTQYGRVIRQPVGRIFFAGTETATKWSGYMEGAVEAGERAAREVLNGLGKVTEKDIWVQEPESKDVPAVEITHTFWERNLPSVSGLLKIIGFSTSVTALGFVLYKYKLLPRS

[3] = Selectivity index, ratio of Ki for inhibition of recombinant human MAO-A to Ki for inhibition of recombinant human MAO-B using p-tyramine as substrate
[4] = Cytotoxicity against human HepG2 cells assessed as cell viability at 15 uM incubated for 2 hrs by MTT assay relative to control; format: cell-based; conditions: read-out: Activity
Procedure, shortened: (§1)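 HepG2 human hepatoma cells; viability read by MTT assay, with 0.1% DMSO as vehicle control. Viability given as % of control, mean ± SEM (n = 3); p < 0.05 taken as significant.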

[5] = target: T1, Amine oxidase [flavin-containing] B; test: Reversible inhibition of human MAO-B assessed as residual enzyme activity at 4 fold IC50 incubated for 15 mins and measured before dialysis relative to control
Procedure, shortened: (§2)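 Dialysed (MWCO 12 000) at 4 °C for 24 h against 100 mM potassium phosphate pH 7.4, 5% sucrose, buffer changed twice. Dialysed and undialysed mixtures assayed together; residual activity from triplicates.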

[6] = Cytotoxicity against human HepG2 cells assessed as cell viability at 30 uM incubated for 2 hrs by MTT assay relative to control; format: cell-based; conditions: read-out: Activity; procedure, shortened: as §1
[7] = target: T2, Amine oxidase [flavin-containing] A; test: Reversible inhibition of human MAO-A assessed as residual enzyme activity at 4 fold IC50 incubated for 15 mins and measured before dialysis by dialysis method relative to control; procedure, shortened: as §2
[8] = target: T2, Amine oxidase [flavin-containing] A; test: Reversible inhibition of human MAO-A assessed as residual enzyme activity at 4 fold IC50 incubated for 15 mins and measured 24 hrs post dialysis by dialysis method relative to control; conditions: 24.25 h, time 1455 min; procedure, shortened: as §2
[9] = Cytotoxicity against human HepG2 cells assessed as cell viability at 7.5 uM incubated for 2 hrs by MTT assay relative to control; format: cell-based; conditions: read-out: Activity; procedure, shortened: as §1
[10] = Permeability of compound in PBS/EtOH buffer (70:30) at 25 ug/ml incubated for 16 hrs by UV plate reader based PAMPA-BBB
[11] = target: T1, Amine oxidase [flavin-containing] B; test: Reversible inhibition of human MAO-B assessed as residual enzyme activity at 4 fold IC50 incubated for 15 mins and measured 24 hrs post dialysis relative to control; conditions: 24.25 h, time 1455 min; procedure, shortened: as §2

SMILES | Ki [1] | Ki [2] | Ratio Ki [3] | further results
COc1cccc(C2=NN(C(=O)Cn3c(=O)oc4ccc(C)cc43)C(c3ccccc3Cl)C2)c1 (centres undefined) | 24.3 µM | 0.011 µM | 4.52 10^-4No_unit | –
COc1ccc(C2=NN(C(=O)Cn3c(=O)oc4ccc(Cl)cc43)C(c3ccccc3Cl)C2)cc1 (centres undefined) | 25.6 µM | 0.065 µM | 0.003 | –
COc1ccccc1C1=NN(C(=O)Cn2c(=O)oc3ccc(C)cc32)C(c2ccccc2Cl)C1 (centres undefined) | 15.9 µM | 0.308 µM | 0.019 | –
Cc1ccc(C2CC(c3ccccc3)=NN2C(=O)Cn2c(=O)oc3ccccc32)cc1 (centres undefined) | 8.95 µM | 0.004 µM | 0.000446 | –
COc1ccc(C2CC(c3ccccc3)=NN2C(=O)Cn2c(=O)oc3ccc(Cl)cc32)cc1OC (centres undefined) | 50.2 µM | 3 µM | 0.06 | –
COc1ccccc1/C=C/C(=N\NC(=O)Cn1c(=O)oc2ccc(Cl)cc21)c1ccccc1 | 2.75 µM | 0.001 µM | 7.27 10^-5No_unit | viability at 2 h, 15 µM [4]: 89%; Activity [5]: 77.29%; viability at 2 h, 30 µM [6]: 87.7%; Activity [7]: 19.55%; Activity [8]: 92.24%; viability at 2 h, 7.5 µM [9]: 91.3%; Papp at 16 h, 25 ug/ml [10]: 146 nm/s; Activity [11]: 97%
COc1ccccc1C(/C=C/c1ccccc1Cl)=N/NC(=O)Cn1c(=O)oc2ccc(C)cc21 | 16.6 µM | 0.011 µM | 6.65 10^-4No_unit | –
Cc1ccc(C2CC(c3ccccc3)=NN2C(=O)Cn2c(=O)oc3ccc(Cl)cc32)cc1 (centres undefined) | 8.55 µM | 0.04 µM | 0.005 | –
COc1cccc(C2CC(c3ccccc3)=NN2C(=O)Cn2c(=O)oc3ccc(C)cc32)c1 (centres undefined) | 21.3 µM | 0.005 µM | 2.35 10^-4No_unit | –
COc1ccccc1C(/C=C/c1ccccc1Cl)=N/NC(=O)Cn1c(=O)oc2ccccc21 | 60 µM | 0.004 µM | 6.66 10^-5No_unit | –
COc1ccccc1C(/C=C/c1ccccc1)=N/NC(=O)Cn1c(=O)oc2ccc(C)cc21 | 54 µM | 0.012 µM | 2.22 10^-4No_unit | –
COc1cccc(C2CC(c3ccccc3)=NN2C(=O)Cn2c(=O)oc3ccc(Cl)cc32)c1 (centres undefined) | 1 µM | 0.985 µM | 0.985 | –
COc1ccc(C2=NN(C(=O)Cn3c(=O)oc4ccccc43)C(c3cccc(OC)c3OC)C2)cc1 (centres undefined) | 255 µM | 0.125 µM | 4.9 10^-4No_unit | –
COc1cccc(/C=C/C(=N\NC(=O)Cn2c(=O)oc3ccccc32)c2ccccc2)c1 | 8.9 µM | 0.001 µM | 1.12 10^-4No_unit | –
COc1cccc(C2=NN(C(=O)Cn3c(=O)oc4ccccc43)C(c3ccccc3Cl)C2)c1 (centres undefined) | 7.5 µM | 0.06 µM | 0.008 | –
Cc1ccc(C2=NN(C(=O)Cn3c(=O)oc4ccc(Cl)cc43)C(c3ccccc3)C2)cc1 (centres undefined) | 55.6 µM | 0.02 µM | 3.6 10^-4No_unit | –
COc1ccc(C2=NN(C(=O)Cn3c(=O)oc4ccccc43)C(c3ccccc3)C2)cc1 (centres undefined) | 9 µM | 0.011 µM | 0.001 | –
NCCc1ccc(O)c(O)c1 [DOPAMINE] | – | – | – | Papp at 16 h, 25 ug/ml [10]: 3.2 nm/s
Cc1ccc(C2=NN(C(=O)Cn3c(=O)oc4ccccc43)C(c3ccccc3)C2)cc1 (centres undefined) | 5.55 µM | 0.019 µM | 0.003 | –

SMILES | Ki [1] | Ki [2] | Ratio Ki [3] | further results
C[C@]12CC[C@@H]3c4ccc(O)cc4CC[C@H]3[C@@H]1CC[C@@H]2O [ESTRADIOL] | – | – | – | Papp at 16 h, 25 ug/ml [10]: 99.9 nm/s
CCn1cc(C(=O)O)c(=O)c2cc(F)c(N3CCNC(C)C3)c(F)c21 (centres undefined) [LOMEFLOXACIN] | – | – | – | Papp at 16 h, 25 ug/ml [10]: 9.9 nm/s
COc1ccc(C2=NN(C(=O)Cn3c(=O)oc4ccc(C)cc43)C(c3ccccc3Cl)C2)cc1 (centres undefined) | 0.4 µM | 0.018 µM | 0.045 | –
Cc1ccc(C2=NN(C(=O)Cn3c(=O)oc4ccc(C)cc43)C(c3ccccc3)C2)cc1 (centres undefined) | 29 µM | 0.05 µM | 0.002 | –
COc1ccccc1C1=NN(C(=O)Cn2c(=O)oc3ccc(Cl)cc32)C(c2ccccc2Cl)C1 (centres undefined) | 11 µM | 0.05 µM | 0.005 | –
COc1ccc(C2=NN(C(=O)Cn3c(=O)oc4ccc(Cl)cc43)C(c3ccccc3)C2)cc1 (centres undefined) | 1.95 µM | 0.004 µM | 0.002 | –
Cc1ccc(C2CC(c3ccccc3)=NN2C(=O)Cn2c(=O)oc3ccc(C)cc32)cc1 (centres undefined) | 5.22 µM | 0.008 µM | 0.002 | –
NCCNC(=O)c1ccc(Cl)cn1 [LAZABEMIDE] | – | > 250 µM | – | viability at 2 h, 15 µM [4]: 89.7%; Activity [5]: 89%; viability at 2 h, 30 µM [6]: 85.6%; Activity [7]: 11%; Activity [8]: 97%; viability at 2 h, 7.5 µM [9]: 92.4%; Activity [11]: 99%
COc1ccc(C(/C=C/c2ccccc2Cl)=N/NC(=O)Cn2c(=O)oc3ccccc32)cc1 | 35 µM | 0.001 µM | 3.43 10^-5No_unit | –
O=C(Cn1c(=O)oc2ccccc21)N/N=C(\C=C\c1ccccc1)c1ccccc1 | 19 µM | 0.001 µM | 5.26 10^-5No_unit | –
COc1ccc(C2=NN(C(=O)Cn3c(=O)oc4ccc(C)cc43)C(c3ccccc3)C2)cc1 (centres undefined) | 7.5 µM | 0.8 µM | 0.107 | –
COc1ccc(C2=NN(C(=O)Cn3c(=O)oc4ccc(Cl)cc43)C(c3cccc(OC)c3OC)C2)cc1 (centres undefined) | 8000 µM | 1.55 µM | 1.94 10^-4No_unit | –
COc1cccc(C2CC(c3ccc(C)cc3)=NN2C(=O)Cn2c(=O)oc3ccc(C)cc32)c1OC (centres undefined) | 52 µM | 0.266 µM | 0.005 | –
COc1cccc(C2=NN(C(=O)Cn3c(=O)oc4ccc(Cl)cc43)C(c3ccccc3Cl)C2)c1 (centres undefined) | 2.55 µM | 0.12 µM | 0.05 | –
COc1ccccc1C1=NN(C(=O)Cn2c(=O)oc3ccccc32)C(c2ccccc2Cl)C1 (centres undefined) | 1.15 µM | 0.013 µM | 0.011 | –
COc1ccccc1C(/C=C/c1ccccc1Cl)=N/NC(=O)Cn1c(=O)oc2ccc(Cl)cc21 | 9.27 µM | 0.001 µM | 1.08 10^-4No_unit | viability at 2 h, 15 µM [4]: 90.6%; Activity [5]: 77.22%; viability at 2 h, 30 µM [6]: 87.4%; Activity [7]: 21.91%; Activity [8]: 93.26%; viability at 2 h, 7.5 µM [9]: 92.1%; Papp at 16 h, 25 ug/ml [10]: 140 nm/s; Activity [11]: 93.41%
COc1cccc(C2CC(c3ccc(C)cc3)=NN2C(=O)Cn2c(=O)oc3ccc(Cl)cc32)c1OC (centres undefined) | 91.3 µM | 0.51 µM | 0.006 | –
COc1cccc(C2CC(c3ccc(C)cc3)=NN2C(=O)Cn2c(=O)oc3ccccc32)c1OC (centres undefined) | 120 µM | 0.028 µM | 2.32 10^-4No_unit | –
COc1ccc(C2CC(c3ccccc3)=NN2C(=O)Cn2c(=O)oc3ccc(C)cc32)cc1OC (centres undefined) | 41.3 µM | 0.17 µM | 0.004 | –
